Shown are actives, neighbours in structure and some others; about 2.9% of the full set was active somewhere.
FAS TE block = inhibitors of human fatty acid synthase thioesterase domain. P49327. recombinant FAS-TE, OMFH fluorogenic substrate, fluorescence endpoint. inhibition, % at 15 µM. 360,000 tested, 0.67% active. AID 602261;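 active = compounds whose normalised, plate-corrected inhibition of enzyme fluorescence in the single-dose primary screen is 50% or more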;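 also: 0% = DMSO with enzyme and 100% = substrate without enzyme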
ADAM10 inh = ADAM10 inhibition, QFRET primary screen | AID 720582 | recombinant ADAM10, EDANS/DABCYL FRET peptide cleavage, 3 h | 370,000 tested, 0.62% active | inhibition, % at 7 µM | O14672;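 active = inhibition above a per-campaign cutoff equal to the mean of compounds falling between control-based bounds plus 3 SD, cut at about 20% in these data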;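 also: 0% = DMSO wells while the 100% control is not disclosed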
Arrestin-AP2 inh = inhibitors of human beta-arrestin and AP2 interaction. FITC-arrestin peptide / GST-AP2 beads, flow cytometry; AP2 beta2 appendage carries R879A mutation. inhibition, % at 10 µM. 340,000 tested, 0.31% active. AID 504490;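 active = inhibition above a set limit, near 3 SD of compounds lacking own fluorescence, cut at about 54% in these data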;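 also: plate controls were DMSO wells for no effect and 5 µM unlabelled arrestin peptide for full effect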
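System: GST-tagged AP2 beta2-adaptin appendage (R879A) on 4 µm glutathione beads / Reagent: FITC-arrestin peptide, 50 nM / Detection: HyperCyt-sampled flow cytometry, FL1 channel, ex 488/em 535 nm / Timing: 12 min plus 1 h, RT / Buffer or medium: PBS plus Tween 20 (0.05%) and BSA (0.1%)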
ADAM17 inh = ADAM17 inhibition, QFRET primary screen. P78536. recombinant ADAM17, EDANS/DABCYL FRET peptide cleavage. inhibition, % at 6.95 µM. 370,000 tested, 0.83% active;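 active = inhibition above the mean of compounds lying between control limits plus 3 SD, set per campaign, cut at about 8.5% in these data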;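 also: 0% = DMSO-only wells as the low control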
NRP1-CendR mod = NRP-1/CendR interaction modulation; O14786; FAM-RPARPAR peptide binding to NRP-1, fluorescence polarization; inhibition, % at 25 µM; 360,000 tested, 0.85% active; AID 602438;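 active = inhibition or corrected inhibition above about 18%, plus a signal ratio from 0.5 to 1.5, limit read from the data, passing the limit was not always enough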
Target sequence (O14786 whole entry, looked up): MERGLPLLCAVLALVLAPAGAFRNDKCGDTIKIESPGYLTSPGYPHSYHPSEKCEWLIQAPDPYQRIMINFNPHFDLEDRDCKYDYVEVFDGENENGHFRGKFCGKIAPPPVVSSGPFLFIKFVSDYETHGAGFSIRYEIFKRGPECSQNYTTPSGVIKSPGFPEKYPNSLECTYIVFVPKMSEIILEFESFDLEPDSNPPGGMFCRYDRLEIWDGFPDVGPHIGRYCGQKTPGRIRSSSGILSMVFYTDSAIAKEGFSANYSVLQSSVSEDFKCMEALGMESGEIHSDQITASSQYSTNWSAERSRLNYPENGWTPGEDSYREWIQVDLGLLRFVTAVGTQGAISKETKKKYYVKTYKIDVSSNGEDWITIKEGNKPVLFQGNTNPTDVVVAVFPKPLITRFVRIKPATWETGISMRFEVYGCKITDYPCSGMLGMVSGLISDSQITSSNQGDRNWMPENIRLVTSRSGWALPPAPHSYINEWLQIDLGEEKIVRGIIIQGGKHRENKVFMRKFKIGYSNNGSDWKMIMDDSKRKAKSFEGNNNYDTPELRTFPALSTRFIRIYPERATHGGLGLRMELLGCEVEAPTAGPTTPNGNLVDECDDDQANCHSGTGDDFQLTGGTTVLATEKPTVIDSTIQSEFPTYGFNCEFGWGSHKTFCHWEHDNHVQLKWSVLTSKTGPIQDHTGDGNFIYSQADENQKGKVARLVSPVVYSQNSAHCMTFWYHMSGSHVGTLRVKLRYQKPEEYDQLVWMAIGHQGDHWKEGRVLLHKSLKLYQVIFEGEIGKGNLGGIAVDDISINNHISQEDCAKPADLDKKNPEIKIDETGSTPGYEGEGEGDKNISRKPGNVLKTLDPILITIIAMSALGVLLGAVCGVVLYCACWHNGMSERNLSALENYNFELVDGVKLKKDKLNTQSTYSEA
CaV13 FRET inh = Primary screen for inhibitors of IQ motif and Ca2+-dependent inactivation inhibitor domain binding in CACNA1D, Förster resonance energy transfer in living cells, …. HEK cells, CFP/YFP FRET ICDI-IQ, plate reader, 10 min; percent FRET-ratio fall versus neutral wells. inhibition, % at 12.3 µM. 340,000 tested, 0.098% active. AID 743397;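 active = mean replicate inhibition of at least 30% and at least 1% of replicates passing that level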;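 also: 0% = median of the neutral control wells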
Starred values were filed as active, the others as inactive.

For COCC(C)n1c(C)cc(C(=O)CSc2ncccn2)c1C (stereo not given) the results were FAS TE block -1, ADAM10 inh 4, Arrestin-AP2 inh 9, ADAM17 inh -3, NRP1-CendR mod 1 and CaV13 FRET inh 1.
CCCOc1c(Br)cc(C(=O)OCC(=O)NC(=O)c2cccn2C)cc1OC was read as FAS TE block -2, ADAM10 inh -7, Arrestin-AP2 inh -4, ADAM17 inh -1, NRP1-CendR mod -2 and CaV13 FRET inh -2.
`CC(C)C[C@H](N)c1cn([C@@H](CCCCN)C(=O)N2CCNCC2)nn1` gave FAS TE block -8, ADAM10 inh 12, Arrestin-AP2 inh 17, ADAM17 inh -3, NRP1-CendR mod 10 and CaV13 FRET inh -6.
Screening CCOC(=O)C(=CNc1ccc(O)c(C(=O)OC)c1)C(=O)OCC returned FAS TE block 3, ADAM10 inh -30, Arrestin-AP2 inh 6, ADAM17 inh -11, NRP1-CendR mod 25* and CaV13 FRET inh -9.
Screening O=C(CN1CCNCC1)N1CCOCC1 returned FAS TE block -5 and NRP1-CendR mod 8.
`N#CC(C#N)=Cc1cc2ccccc2nc1N1CCCCC1` gave FAS TE block 0, ADAM10 inh -68, Arrestin-AP2 inh 6, ADAM17 inh -22, NRP1-CendR mod 33* and CaV13 FRET inh -3.
Screening COc1ccc([C@H]2CC(=O)C[C@@H](CCn3nnc4ccccc43)O2)cc1 returned FAS TE block -12, ADAM10 inh -4, ADAM17 inh -4, NRP1-CendR mod 18 and CaV13 FRET inh -8.
O=C(OCc1cnc(Cl)s1)c1ccccc1Cl was read as FAS TE block 2, ADAM10 inh 2, Arrestin-AP2 inh 11, ADAM17 inh -1 and NRP1-CendR mod 13.
Cc1ccc(S(=O)(=O)c2nnn3c2nc(Nc2cccc(C)c2)c2ccccc23)cc1 was read as FAS TE block 2, ADAM10 inh -6, Arrestin-AP2 inh -4, ADAM17 inh -3, NRP1-CendR mod -7 and CaV13 FRET inh -5.
Screening CCOC(=O)c1c(C)oc2cc(Br)c(OC(=O)N3CCOCC3)cc12 returned FAS TE block 6, ADAM10 inh 11, Arrestin-AP2 inh -1, ADAM17 inh -2, NRP1-CendR mod 26* and CaV13 FRET inh -5.
`O=C(CN1C(=O)NC2(CCCC2)C1=O)Nc1cc(Cl)ccc1Oc1ccccc1` gave FAS TE block 10, ADAM10 inh 12, Arrestin-AP2 inh 0, ADAM17 inh 2, NRP1-CendR mod 1 and CaV13 FRET inh -2.
`Cn1c(N)nc2nc[nH]c2c1=S` gave FAS TE block -6, ADAM10 inh -63, Arrestin-AP2 inh -13, ADAM17 inh -14, NRP1-CendR mod 10 and CaV13 FRET inh -5.
`Nc1c([N+](=O)[O-])cc2c3c(cccc13)CC2` gave FAS TE block 12, ADAM10 inh -4, ADAM17 inh -1, NRP1-CendR mod -2 and CaV13 FRET inh -12.
Screening O=C(NC1(C(F)(F)F)NC(=O)N(Cc2ccccc2)C1=O)c1cccnc1 (stereo not given) returned FAS TE block -1, ADAM10 inh 6, Arrestin-AP2 inh 5, ADAM17 inh 0, NRP1-CendR mod 41* and CaV13 FRET inh -5.
C=CCNCc1ccc(OC)cc1OC was read as ADAM10 inh -13 and ADAM17 inh -3.
For CCO[C@H]1OC(C(=O)NC2CC2)=C[C@@H](c2ccccc2)[C@@H]1CCCO the results were FAS TE block -5, ADAM10 inh -2, Arrestin-AP2 inh -1, ADAM17 inh 2, NRP1-CendR mod 26* and CaV13 FRET inh -3.
`CCOC1=C2[C@@H](CN(S(=O)(=O)c3ccc(C)cc3)[C@H]2c2cccc3ccccc23)[C@H]2C(=O)N(CC)C(=O)[C@H]2C1` gave FAS TE block 24, ADAM10 inh -3, ADAM17 inh 0, NRP1-CendR mod 15 and CaV13 FRET inh -5.
For COc1cc([N+](=O)[O-])ccc1NC(=O)CCCOc1ccc(C)cc1 the results were FAS TE block 31, ADAM10 inh 6, Arrestin-AP2 inh 8, ADAM17 inh -1, NRP1-CendR mod -8 and CaV13 FRET inh -5.
Screening COc1ccc([N+](=O)[O-])cc1NC(=O)C(C)c1ccccc1 (stereo not given) returned FAS TE block 45, ADAM10 inh 5, Arrestin-AP2 inh -23, ADAM17 inh 0, NRP1-CendR mod -5 and CaV13 FRET inh -5.
CCN(CC)C(=O)[C@H]1CC(CC(=O)NCc2cccc(C(F)(F)F)c2)C(=O)N2CCc3c([nH]c4ccccc34)[C@]12C (stereo not given in full) was read as FAS TE block 10, ADAM10 inh -1, Arrestin-AP2 inh 6, ADAM17 inh 1, NRP1-CendR mod -1 and CaV13 FRET inh -5.
Screening O=C(c1ccc(-c2ccccc2)cc1)N1CCN(c2ccc3c(c2)C2CC3CCN2C(=O)OCc2ccccc2)CC1 (stereo not given) returned FAS TE block 21, ADAM10 inh -14, ADAM17 inh -5, NRP1-CendR mod 32* and CaV13 FRET inh -6.
For CCOC(=O)c1cc2c(=O)n3ccccc3nc2n(CCCOC)c1=NC(=O)c1ccncc1 the results were FAS TE block 24, ADAM10 inh inactive, Arrestin-AP2 inh 14, ADAM17 inh inactive, NRP1-CendR mod 5 and CaV13 FRET inh 153*.
`CCn1nc(C(=O)OCC(=O)c2ccc(F)cc2)c2ccccc2c1=O` gave FAS TE block -5, ADAM10 inh -4, Arrestin-AP2 inh 10, ADAM17 inh -4, NRP1-CendR mod 4 and CaV13 FRET inh -7.
For COc1ccc(-c2[nH]ncc2CN(C)CCc2c(C)n[nH]c2C)c(F)c1 the results were FAS TE block -2, ADAM10 inh -3, Arrestin-AP2 inh 13, ADAM17 inh -1, NRP1-CendR mod 26* and CaV13 FRET inh -5.
COc1ccc(OC)c(S(=O)(=O)N(C)CC(=O)N2CCN(c3ccc(F)cc3)CC2)c1 was read as FAS TE block -1, ADAM10 inh 10, Arrestin-AP2 inh 7, ADAM17 inh 6 and NRP1-CendR mod 5.
For COc1ccc(-c2cn[nH]c2N)cc1OC the results were FAS TE block -12, ADAM10 inh -2, Arrestin-AP2 inh 16, ADAM17 inh -4, NRP1-CendR mod 2 and CaV13 FRET inh -6.
O=C(O)CS(=O)(=O)c1ccc(C(F)(F)F)cn1 was read as FAS TE block -4, ADAM10 inh -9, Arrestin-AP2 inh 17, ADAM17 inh -8, NRP1-CendR mod 36* and CaV13 FRET inh -5.
CN1C[C@@H]2[C@@H]3C(=O)N(Cc4ccccc4)C(=O)[C@@H]3[C@](C)(C1=O)N2C(=O)c1ccc(Cl)cc1 was read as FAS TE block -9, ADAM10 inh -4, Arrestin-AP2 inh 1, ADAM17 inh 0, NRP1-CendR mod 31* and CaV13 FRET inh -11.
